Series [1] can be described thus: Drug localization in DPH probe-labeled DMPG liposomes at 42 +/- 0.1 degC by fluorescence quenching. It is filed as physicochemical. The gist of the method: (§1)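 LUVs (100 nm extrusion) of DMPC or DMPG at 500 μM total lipid in HEPES 0.01 M, I = 0.1 M (NaCl), pH 7.4, labelled with DPH or DPH-PA (probe:lipid 1:300). Drug (0–27 μM) incubated 30 min at 37.0 °C in the dark. Steady-state intensity (ex 357/360, em 427/430 nm) and lifetime read, corrected for quencher absorbance. Membrane drug concentration taken from Kp. Stern–Volmer constants obtained at 37.0 and 42.0 °C.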

Series [2] has as its system Lipid bilayer. Kind of series: Binding affinity to DPH-PA probe-labeled DMPG liposomes assessed as main phase transition temperature at 30 uM by steady-state fluorescence anisotrope (reference value: 23.9 +/- 0.3 degC). Conditions: Microsome.
Series [3] relates to Lipid bilayer. In words: Binding affinity to DPH-PA probe-labeled DMPC liposomes assessed as binding constant by fluorescence quenching assay. The gist of the method: as §1
For series [4], the system named is Lipid bilayer. In words: Binding affinity to DPH probe-labeled DMPC liposomes assessed as binding constant by fluorescence quenching assay. The gist of the method:
as §1

Series [5] deals with Lipid bilayer. Kind of series: Binding affinity to DPH probe-labeled DMPG liposomes assessed as binding constant by fluorescence quenching assay. The gist of the method:
as §1

Series [6] is described as follows: Drug localization in DPH probe-labeled DMPG liposomes at 37 +/- 0.1 degC by fluorescence quenching. The series is classed as physicochemical. In short, it runs like this:
as §1

In series [7] the test system is Lipid bilayer. In words: Binding affinity to DPH probe-labeled DMPC liposomes assessed as main phase transition temperature at 30 uM by steady-state fluorescence anisotrope (reference value: 24.4 +/- 0.2 degC).
For series [8], the system named is Lipid bilayer. Kind of series: Binding affinity to DPH-PA probe-labeled DMPG liposomes assessed as binding constant by fluorescence quenching assay. The gist of the method:
as §1

Series [9] in a line: Drug localization in DPH-PA probe-labeled DMPC liposomes at 37 +/- 0.1 degC by fluorescence quenching. It is filed as physicochemical. In short, it runs like this: as §1
The nature of series [10]: Drug localization in DPH probe-labeled DMPC liposomes at 42 +/- 0.1 degC by fluorescence quenching. It is filed as physicochemical. In short, it runs like this:
as §1

Series [11] is described as follows: Drug localization in DPH-PA probe-labeled DMPC liposomes at 42 +/- 0.1 degC by fluorescence quenching. It is filed as physicochemical. The gist of the method:
as §1

A short description of series [12]: Drug localization in DPH probe-labeled DMPC liposomes at 37 +/- 0.1 degC by fluorescence quenching. The series is classed as physicochemical. In short, it runs like this:
as §1

The nature of series [13]: Drug localization in DPH-PA probe-labeled DMPG liposomes at 37 +/- 0.1 degC by fluorescence quenching. It is filed as physicochemical. The gist of the method:
as §1

The test system of series [14] is Lipid bilayer. Kind of series: Binding affinity to DPH-PA probe-labeled DMPC liposomes assessed as main phase transition temperature at 30 uM by steady-state fluorescence anisotrope (reference value: 24.6 +/- 0.3 degC). Conditions: Microsome.
Series [15] concerns Lipid bilayer. In words: Binding affinity to DPH probe-labeled DMPG liposomes assessed as main phase transition temperature at 30 uM by steady-state fluorescence anisotrope (reference value: 24.1 +/- 0.5 degC).
Series [16] is described as follows: Drug localization in DPH-PA probe-labeled DMPG liposomes at 42 +/- 0.1 degC by fluorescence quenching. It is filed as physicochemical. The gist of the method:
as §1

Regarding `CO[C@H]1/C=C/O[C@@]2(C)Oc3c(C)c(O)c4c(c3C2=O)C2=NC3(CCN(CC(C)C)CC3)NC2=C(NC(=O)/C(C)=C\C=C\[C@H](C)[C@H](O)[C@@H](C)[C@@H](O)[C@@H](C)[C@H](OC(C)=O)[C@@H]1C)C4=O` [RIFABUTIN], the KSV in [1] was 132 M⁻¹; in [6], 167 M⁻¹; in series [9], 165 M⁻¹; in [10], 156 M⁻¹; in [11] it was 76 M⁻¹; in series [12], 216 M⁻¹. The KSV was found to be 181 M⁻¹ in [13] and 121 M⁻¹ in series [16]. For the same compound, the Tm with Lipid bilayer [2] was 24.2 °C; in the series on Lipid bilayer [7], 24.5 °C; with Lipid bilayer [14] it was 24.5 °C; in the series on Lipid bilayer [15], 24.4 °C. The Kq in the series on Lipid bilayer [3] was 2.9e+10 M⁻¹ s⁻¹; with Lipid bilayer [4] it was 2.7e+10 M⁻¹ s⁻¹; in the series on Lipid bilayer [5], 1.9e+10 M⁻¹ s⁻¹; in the series on Lipid bilayer [8], 2.6e+10 M⁻¹ s⁻¹.

These data come from ChEMBL document CHEMBL2311392, “Differential interactions of rifabutin with human and bacterial membranes: implication for its therapeutic and toxic effects” (J Med Chem, 2013).
